Results as given in ChEMBL document CHEMBL4414551, “Design, Synthesis, and Biological Evaluation of Substituted 4,6-Dihydrospiro[[1,2,3]triazolo[4,5-b]pyridine-7,3'-indoline]-2',5(3H)-dione Analogues as Potent NS4B Inhibitors for the Treatment of Dengue Virus Infection” (J Med Chem, 2019).
Activity calls are given as the source filed them. No cut-off for these calls is given here.

Experiments:
dengue virus type 2 [1] = experiment: Antiviral activity against Dengue virus 2 D2Y98P infected in human HuH7 cells incubated for 48 hrs by viral titer reduction assay; type: functional, organism-based; settings: Huh-7, 48 h
How it was run: (§1)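 Huh7 cells seeded the day before, then infected with DENV-2 NGC or D2Y98P at MOI 0.3 in the presence of 2-fold serial compound dilutions, in triplicate. After 48 h at 37 °C, infectious virus in the culture fluid was titrated by plaque assay. EC50 from four-parameter logistic fit.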

dengue virus type 2 [2] = experiment: (§2) Antiviral activity against NS3 T606A mutant and NS4B V63L mutant containing Dengue virus 2 isolate P12-VI infected in human HuH7 cells using viral isolates selected by serial passaging in presence of (R)-5'-Chloro-3-((S)-1-(4-chlorophenyl)ethyl)-1'-(2-(dimethylamino)ethyl)-4,6-dihydrospiro[[1,2,3]triazolo[4,5-b]-pyridine-7,3'-indoline]-2',5(3H)-dione incubated for 3 days by viral reduction assay; type: functional, organism-based; settings: Huh-7
dengue virus type 2 [3] = experiment: Antiviral activity against Dengue virus 2 NGC infected in human HuH7 cells incubated for 48 hrs by viral titer reduction assay; type: functional, organism-based; settings: Huh-7, 48 h; how it was run: as §1
dengue virus type 2 [4] = experiment: Antiviral activity against Dengue virus 2 isolate P0 infected in human HuH7 cells incubated for 3 days by viral reduction assay; type: functional, organism-based; settings: isolate P0, Huh-7, 72 h
dengue virus type 2 [5] = experiment: Antiviral activity against Dengue virus 2 D2Y98P infected in A129 mouse model of dengue viremia assessed as reduction in viral morbidity by measuring body weight at 100 mg/kg, po BID for 3 days measured day 3 postinfection by viral plaque assay relative to control; type: functional, organism-based
[6] = Tmax in Sprague-Dawley rat at 20 mg/kg, po measured up to 24 hrs by LC-MS/MS analysis; type: ADME, organism-based; settings: in vivo
How it was run: (§3)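 Male SD rats, n = 3, fasted 12 h, given 20 mg/kg orally. Comparison arm given 10 mg/kg as an iv bolus, n = 3. Both formulated in DMSO:20% HP-β-CD in saline (1:9). Plasma sampled from 15 min (5 min iv) to 24 h. Analysed by LC-MS/MS against an 8-point standard curve with 6 QCs. Parameters derived by non-compartmental analysis.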

dengue virus type 1 = experiment: Antiviral activity against Dengue virus 1 WestPac infected in human HuH7 replicon cells expressing Renilla luciferase and neomycin-resistance genes assessed as reduction in viral replication incubated for 48 hrs by luciferase reporter replicon-based assay; type: functional, organism-based; settings: Huh-7, 48 h
How it was run: (§4)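 Huh7 cells stably carrying a Renilla luciferase/neomycin-resistance replicon (DENV-1 WestPac, DENV-2 NGC, DENV-3 D3MY05-34640 or DENV-4 D4MY01-22713). Cells seeded at 10k per well and incubated overnight at 37 °C, 5% CO2. Then exposed to 2-fold serial compound dilutions for 48 h, in duplicate. Luciferase read with a live-cell substrate. EC50 from four-parameter logistic fit.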

dengue virus type 2 [7] = experiment: Antiviral activity against Dengue virus 2 D2Y98P infected in A129 mouse model of dengue viremia assessed as reduction in viral loads in sera at 100 mg/kg, po BID for 3 days measured day 3 postinfection by viral plaque assay relative to control; type: functional
How it was run: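 A129 mice (IFN-α/β receptor knockout), 3 weeks old, n = 6 per group; DENV-2 D2Y98P stock grown in BHK-21 cells, 100 µL at 10⁷ PFU/ml given subcutaneously. Oral dosing started immediately, twice daily for 3 days, as a suspension in 2.5% DMSO, 50% PEG-400 and 47.5% DPBS, or vehicle alone. Retro-orbital bleed on day 3 p.i.; plasma viremia measured by plaque assay; unpaired parametric test.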

dengue virus type 3 = experiment: Antiviral activity against Dengue virus 3 D3MY05-34640 infected in human HuH7 replicon cells expressing Renilla luciferase and neomycin-resistance genes assessed as reduction in viral replication incubated for 48 hrs by luciferase reporter replicon-based assay; type: functional, organism-based; settings: D3MY05-34640, Huh-7, 48 h; how it was run: as §4
[8] = Clearance in Sprague-Dawley rat at 20 mg/kg, po measured up to 24 hrs by LC-MS/MS analysis; type: ADME, organism-based; settings: in vivo
How it was run: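 Male SD rats, N = 3, fasted 12 h; oral 20 mg/kg (alongside a 10 mg/kg i.v. bolus arm) formulated as DMSO solution : 20% HP-β-CD in saline = 1:9. Plasma sampled at 15 min, 30 min, 1, 2, 4, 8 and 24 h. Levels measured by LC-MS/MS against an 8-point standard curve with 6 QCs; parameters from non-compartmental analysis.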

dengue virus type 2 [9] = experiment: as §2, with “Resistance index, ratio of EC50 for antiviral” for “Antiviral”, “assay to EC50 for antiviral activity against Dengue virus 2 isolate P0 infected in human HuH7 cells incubated for 3 days by viral reduction assay” for “assay”; type: functional
[10] = Oral bioavailability n Sprague-Dawley rat at 20 mg/kg measured up to 24 hrs by LC-MS/MS analysis; type: ADME, organism-based; settings: in vivo; how it was run: as §3
dengue virus type 4 = experiment: Antiviral activity against Dengue virus 4 D4MY01-22713 infected in human HuH7 replicon cells expressing Renilla luciferase and neomycin-resistance genes assessed as reduction in viral replication incubated for 48 hrs by luciferase reporter replicon-based assay; type: functional, organism-based; settings: D4MY01-22713, Huh-7, 48 h; how it was run: as §4
[11] = Cytotoxicity in human HuH7 replicon cells infected with Dengue virus 2 NGC assessed as reduction in cell viability incubated for 48 hrs by Cell-titer-Glo reagent based assay; parameters: species or system Huh-7
How it was run: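 Huh7 cells or Huh7 replicon cells plated, then held at 37 °C with 5% CO₂ overnight. Exposed to 2-fold serial compound dilutions for 48 h, in duplicate. Viability read with CellTiter-Glo and normalized to 0.45% DMSO wells set at 100%. CC50 from four-parameter logistic fit.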

dengue virus type 2 [12] = experiment: Antiviral activity against Dengue virus 2 NGC infected in human HuH7 replicon cells expressing Renilla luciferase and neomycin-resistance genes assessed as reduction in viral replication incubated for 48 hrs by luciferase reporter replicon-based assay; type: functional, organism-based; settings: Huh-7, 48 h; how it was run: as §4

Compound: CC(C)CCN1C(=O)[C@]2(CC(=O)Nc3c2nnn3[C@@H](C)c2ccc(Cl)cc2)c2cc(Cl)ccc21
- EC50 (dengue virus type 2 [1]): 0.13 µM
- EC50 (dengue virus type 2 [2]): 1.96 µM
- EC50 (dengue virus type 2 [3]): 0.1 to 0.108 µM
- EC50 (dengue virus type 2 [4]): 0.123 µM
- Activity (dengue virus type 2 [5]): Active
- Tmax [6]: 1 h
- EC50 (dengue virus type 1): 0.78 µM
- log reduction (dengue virus type 2 [7]): 2.4
- EC50 (dengue virus type 3): 0.035 µM
- CL/F [8]: 3.57 L/h/kg
- Ratio EC50 (dengue virus type 2 [9]): 16
- bioavailability [10]: 30%
- EC50 (dengue virus type 4): > 5 µM
- CC50 at 48 h [11]: > 10 µM
- EC50 (dengue virus type 2 [12]): 0.16 µM
